The source of these data is ChEMBL document CHEMBL1781947, “Structure-activity studies on the nociceptin/orphanin FQ receptor antagonist 1-benzyl-N-{3-[spiroisobenzofuran-1(3H),4'-piperidin-1-yl]propyl} pyrrolidine-2-carboxamide” (Bioorg Med Chem, 2009).

The target in experiment [1] is T1, Nociceptin receptor (Homo sapiens, UniProt P41146). Kind of experiment: Displacement of [3H]N/OFQ from human recombinant NOP receptor expressed in CHO cells. The experiment is classed as cell-based. The method, boiled down: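 Membranes from CHO cells expressing human NOP, prepared in 50 mM Tris-HCl, 5 mM Mg2+ pH 7.4. Incubation: 5 µg protein, ~200 pM [3H]N/OFQ, 10 µM peptidase inhibitors (amastatin, bestatin, captopril, phosphoramidon), 0.5% BSA, increasing competitor concentrations, 1 h at room temperature. Nonspecific binding defined with 1 µM unlabeled N/OFQ. Filtration onto 0.5% PEI-soaked GF/B filters; pKi reported.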
For orientation: Displacement assays read how much labelled ligand stays bound in the presence of the test substance.

Experiment [2] has as its target T1, Nociceptin receptor. Kind of experiment: Antagonist activity at human recombinant NOP expressed in expressed on CHO cells co-expressing Galphaqi5 chimeric protein assessed as inhibition of NOPN/OFQ-stimulated calcium mobilization. The experiment is classed as functional, cell-based. The method, boiled down:
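CHO cells stably co-expressing hNOP and Gαqi5, 40,000 cells/well, loaded 24 h later with Fluo-4 AM 3 µM, probenecid 2.5 mM, pluronic 0.01% for 30 min at 37 °C. Assay buffer HBSS/20 mM HEPES with probenecid and Brilliant Black. Fluorescence read at room temperature. Antagonist inhibition of 10 nM N/OFQ response. pKb derived from IC50 via the Kb equation. Four experiments in duplicate.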
For orientation: Calcium assays in cells follow changes in intracellular calcium, usually with a dye or a luminescent sensor.

Experiment [3] concerns Mus musculus. Put plainly: Effect on N/OFQ-induced antinociceptive activity in Swiss albino mouse at 10 mg/kg, ip administered 30 mins before 1 nmol, it N/OFQ challenge by tail withdrawal latency test. The format is functional, organism-based. Also noted: dose 10 mg/kg. In outline: (§1)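 Male Swiss albino mice (25–30 g), distal half of the tail dipped in 48 °C water, 20 s cutoff, observer blind to treatment. Test agent 10 mg/kg ip in 2% DMSO/10% encapsin, 30 min before 1 nmol N/OFQ or saline given icv (2 µl) or i.t. (5 µl). Latency read before and 5, 15, 30 and 60 min after injection. Four mice per group, repeated four times (n=16).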

The test system of experiment [4] is Mus musculus. Put plainly: Effect on N/OFQ-induced pronociciceptive activity in Swiss albino mouse at 10 mg/kg, ip administered 30 mins before 1 nmol, icv N/OFQ challenge by tail withdrawal latency test. The experiment is classed as functional, organism-based. More on the design: dose 10 mg/kg. The method, boiled down:
as §1

Experiment [5] concerns the target Nociceptin receptor (Mus musculus, UniProt P35377). Kind of experiment: Antagonist activity at nociceptin receptor in Swiss mouse vas deferens assessed as inhibition of electrically evoked twitches. The format is functional, tissue-based. The following applies: read-out: pA2 (converted). In outline:
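Vas deferens from male Swiss mice (30–35 g), field-stimulated with supramaximal 1 ms pulses at 0.05 Hz. Twitches recorded isotonically after 60 min equilibration. Cumulative N/OFQ curves run in 0.5 log steps, without or with antagonist pre-incubated 15 min. pA2 from Schild analysis. At least four experiments.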

In experiment [6] the test system is Mus musculus. Put plainly: Effect on N/OFQ-induced pronociciceptive activity in Swiss albino mouse at 1 mg/kg, ip administered 30 mins before 1 nmol, icv N/OFQ challenge by tail withdrawal latency test. The experiment is classed as functional, organism-based. More on the design: dose 1 mg/kg.
Experiment [7] has as its system Mus musculus. Kind of experiment: Effect on N/OFQ-induced antinociceptive activity in Swiss albino mouse at 1 mg/kg, ip administered 30 mins before 1 nmol, it N/OFQ challenge by tail withdrawal latency test. Also noted: dose 1 mg/kg. The experiment is classed as functional, organism-based.
Experiment [8] deals with T2, Kappa-type opioid receptor (Homo sapiens, UniProt P41145). Put plainly: Displacement of [3H]DPN from human recombinant kappa-type opioid receptor expressed in CHO cell membranes. The experiment is classed as cell-based.
Experiment [9] has as its target Nociceptin receptor (Cavia porcellus) (UniProt P47748). The following applies: Albino, Ileum.
Experiment [10] deals with Nociceptin receptor (Rattus norvegicus) (UniProt P35370). The following applies: Sprague-Dawley, Vas deferens.
Experiment [11] has as its target T1, Nociceptin receptor. Put plainly: Antagonist activity at human recombinant NOP expressed in CHO cells by [35S]GTPgammaS binding assay. The experiment is classed as functional, cell-based. The following applies: read-out: pA2 (converted). In outline: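 Membranes from CHO cells stably expressing human NOP, prepared in 50 mM Tris-HCl, 0.2 mM EGTA pH 7.4; 20 µg protein with MgCl2 1 mM, NaCl 100 mM, bacitracin 0.15 mM, peptidase inhibitors, GDP 100 µM, ~150 pM [35S]GTPγS. Antagonist preincubated 15 min at 30 °C, then N/OFQ concentration-response 1 h at 30 °C; filtration without PEI. pA2 from Schild analysis.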

The target of experiment [12] is T3, Delta-type opioid receptor (Homo sapiens, UniProt P41143). The following applies: CHO.
Experiment [13] has as its target T3, Delta-type opioid receptor. Put plainly: Displacement of [3H]DPN from human recombinant delta-type opioid receptor expressed in CHO cell membranes. The method, boiled down:
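CHO membranes expressing human DOP (25 µg protein) incubated 1 h at room temperature in 50 mM Tris-HCl pH 7.4, 0.5% BSA, ~0.7 nM [3H]diprenorphine with increasing test concentrations. Filtration through PEI-soaked GF/B filters, scintillation counting. Four separate experiments.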

Experiment [14] concerns the target T4, Mu-type opioid receptor (Homo sapiens, UniProt P35372). Put plainly: Displacement of [3H]DPN from human recombinant mu-type opioid receptor expressed in CHO cell membranes. The format is cell-based.
In experiment [15] the target is T4, Mu-type opioid receptor. The following applies: CHO.
Experiment [16] concerns the target T2, Kappa-type opioid receptor. The following applies: CHO.

The source made the active and inactive calls. Where only a bound is given, the exact number is not on record here.

T1 sequence (P41146 whole entry): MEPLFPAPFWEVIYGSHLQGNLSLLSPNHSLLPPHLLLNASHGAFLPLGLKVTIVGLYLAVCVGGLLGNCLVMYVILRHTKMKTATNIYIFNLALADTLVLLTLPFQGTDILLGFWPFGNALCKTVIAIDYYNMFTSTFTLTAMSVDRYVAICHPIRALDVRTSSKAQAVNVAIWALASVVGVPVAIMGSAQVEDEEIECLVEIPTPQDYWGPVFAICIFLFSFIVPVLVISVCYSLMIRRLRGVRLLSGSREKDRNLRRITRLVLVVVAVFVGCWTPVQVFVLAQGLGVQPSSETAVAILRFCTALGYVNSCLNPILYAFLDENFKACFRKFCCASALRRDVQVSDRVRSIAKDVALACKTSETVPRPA
T2 sequence (P41145 whole entry): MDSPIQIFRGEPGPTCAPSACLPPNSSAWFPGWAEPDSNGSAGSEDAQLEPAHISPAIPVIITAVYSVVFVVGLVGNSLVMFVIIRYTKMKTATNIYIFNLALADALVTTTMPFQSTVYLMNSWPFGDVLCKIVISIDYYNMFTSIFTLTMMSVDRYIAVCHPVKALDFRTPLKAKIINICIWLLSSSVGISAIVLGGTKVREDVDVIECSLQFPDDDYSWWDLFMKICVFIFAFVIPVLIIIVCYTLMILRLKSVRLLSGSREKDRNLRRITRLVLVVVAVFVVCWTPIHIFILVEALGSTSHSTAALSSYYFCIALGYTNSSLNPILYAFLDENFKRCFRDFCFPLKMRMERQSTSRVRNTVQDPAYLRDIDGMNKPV
T3 sequence (P41143 whole entry): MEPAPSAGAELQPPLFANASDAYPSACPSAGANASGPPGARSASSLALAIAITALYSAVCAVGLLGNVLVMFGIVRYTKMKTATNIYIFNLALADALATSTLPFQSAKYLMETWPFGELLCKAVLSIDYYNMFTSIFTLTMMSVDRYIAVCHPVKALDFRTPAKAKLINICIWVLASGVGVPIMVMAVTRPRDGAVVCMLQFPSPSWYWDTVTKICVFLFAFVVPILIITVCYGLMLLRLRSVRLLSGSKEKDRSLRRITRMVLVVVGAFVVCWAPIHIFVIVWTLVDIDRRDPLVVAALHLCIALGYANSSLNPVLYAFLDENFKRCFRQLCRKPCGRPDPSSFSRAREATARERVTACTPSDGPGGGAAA
Chain of Nociceptin receptor (Mus musculus, UniProt P35377) (P35377 whole entry): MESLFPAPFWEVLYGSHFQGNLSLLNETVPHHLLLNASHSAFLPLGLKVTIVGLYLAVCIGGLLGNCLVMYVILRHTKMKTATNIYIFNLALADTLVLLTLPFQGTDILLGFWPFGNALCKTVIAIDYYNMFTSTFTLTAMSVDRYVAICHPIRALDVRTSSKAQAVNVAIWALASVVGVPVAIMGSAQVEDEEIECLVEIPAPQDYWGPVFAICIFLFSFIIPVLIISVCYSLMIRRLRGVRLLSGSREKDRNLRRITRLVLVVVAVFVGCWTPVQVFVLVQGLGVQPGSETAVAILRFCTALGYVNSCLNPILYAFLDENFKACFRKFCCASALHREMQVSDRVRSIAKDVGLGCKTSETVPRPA
T4 sequence (P35372 whole entry): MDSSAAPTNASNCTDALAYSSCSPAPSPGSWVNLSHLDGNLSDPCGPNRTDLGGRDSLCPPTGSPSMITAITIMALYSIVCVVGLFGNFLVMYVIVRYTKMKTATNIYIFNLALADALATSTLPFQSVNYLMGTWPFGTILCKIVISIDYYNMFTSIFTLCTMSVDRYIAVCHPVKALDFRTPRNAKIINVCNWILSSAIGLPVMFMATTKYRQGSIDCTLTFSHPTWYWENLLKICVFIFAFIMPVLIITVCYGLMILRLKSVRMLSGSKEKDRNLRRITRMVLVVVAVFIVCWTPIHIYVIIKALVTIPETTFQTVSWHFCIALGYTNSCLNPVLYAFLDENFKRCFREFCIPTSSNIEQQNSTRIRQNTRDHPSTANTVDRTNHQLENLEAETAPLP
Chain of Nociceptin receptor (Cavia porcellus) (P47748 whole entry): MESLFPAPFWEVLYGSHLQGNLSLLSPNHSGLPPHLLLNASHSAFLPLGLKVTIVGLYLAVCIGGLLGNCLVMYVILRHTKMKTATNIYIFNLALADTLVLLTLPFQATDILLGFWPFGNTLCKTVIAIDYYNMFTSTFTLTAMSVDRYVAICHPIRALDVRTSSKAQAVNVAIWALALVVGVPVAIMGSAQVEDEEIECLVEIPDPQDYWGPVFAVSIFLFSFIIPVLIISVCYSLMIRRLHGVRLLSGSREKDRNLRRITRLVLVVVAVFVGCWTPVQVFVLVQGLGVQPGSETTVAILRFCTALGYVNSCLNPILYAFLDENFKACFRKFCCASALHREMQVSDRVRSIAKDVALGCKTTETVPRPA
Chain of Nociceptin receptor (Rattus norvegicus) (P35370 whole entry): as the sequence (P35377 whole entry) above, with F9Y, A335S counted along it

The term Ki denotes the equilibrium dissociation constant of an inhibitor or competing ligand from its target. With `O=C(NCCCN1CCC(c2c(Cl)cccc2Cl)CC1)[C@@H]1CCCN1Cc1ccccc1`, the Ki at Nociceptin receptor [1] was 0.0832 µM.
The pKb is the Kb on a negative log10 scale, so that one unit is a factor of ten. As for `O=C(NCCCN1CCC2(CC1)OCc1ccccc12)[C@H]1CCCN1Cc1ccccc1`, the Ki at Nociceptin receptor [1] was 0.00024 µM. In addition, at Nociceptin receptor [2], the pKb is 9.03. Besides, the result with Mus musculus [3] and with Mus musculus [4] was Active. In addition, the Kb at Nociceptin receptor [5] was 0.00575 µM.
`O=C(OCCCN1CCC2(CC1)OCc1ccccc12)[C@H]1CCCN1Cc1ccccc1`: at Nociceptin receptor [1], the Ki was 0.107 µM.
As to `Cc1cccc2c1CC[C@H](CN1CCC(c3c(Cl)cccc3Cl)CC1)C[C@@H]2O`, the outcome in the experiment with Mus musculus [6] and in the experiment on Mus musculus [7] was Active.
Take `CN(CCCN1CCC2(CC1)OCc1ccccc12)C(=O)[C@H]1CCCN1Cc1ccccc1`: the Ki at Nociceptin receptor [1] is 1.15 µM.
Turning to `O=C(CNCc1ccccc1)NCCCN1CCC2(CC1)OCc1ccccc12`, at Nociceptin receptor [1], the Ki was 0.0603 µM.
Consider `N[C@@H](Cc1ccccc1)C(=O)NCCCN1CCC2(CC1)OCc1ccccc12`, for which, at Nociceptin receptor [1], the Ki was 0.0589 µM.
Same read-out and setting: under `C(=C[C@H]1CCCN1Cc1ccccc1)CCCN1CCC2(CC1)NCc1ccccc12` stands greater than 10 µM.
The same measure, in the same setting: under `N[C@H](Cc1ccccc1)C(=O)NCCCN1CCC2(CC1)OCc1ccccc12` stands 0.0589 µM; under `c1ccc(CN2CCC[C@@H]2CNCCCN2CCC3(CC2)OCc2ccccc23)cc1`, 0.049 µM.
Regarding `O=C(NCCCN1CCC(c2c(Cl)cccc2Cl)CC1)[C@H]1CCCN1Cc1ccccc1`, the Ki in experiment [8] is 0.316 µM; at Nociceptin receptor [1], 0.000724 µM; in [13], greater than 1 µM; at Mu-type opioid receptor [14] it was 0.191 µM. Also, the pKb on Nociceptin receptor [2] is 8.47; in experiment [9], 8.84; in experiment [10] it was 8.06; in [12], less than 6; at Mu-type opioid receptor [15], 6.11; in experiment [16], less than 6. Further, the outcome in the experiment on Mus musculus [3] and in the experiment on Mus musculus [4] was inactive. Besides, the figures for the Kb on Nociceptin receptor [11] and on Nociceptin receptor [5] were 0.000123 µM and 0.01 µM, respectively.
Take `c1ccc(CN2CCC[C@@H]2COCCCN2CCC3(CC2)OCc2ccccc23)cc1`: the Ki on Nociceptin receptor [1] is 0.158 µM.
